Measured values published in ChEMBL document CHEMBL3112573, “Design, synthesis and evaluation of acridine and fused-quinoline derivatives as potential anti-tuberculosis agents” (Eur J Med Chem, 2014).
Converted amounts (≈) assume the structure as drawn.

What was measured:
Type in all cases: functional
[1] = system: Mycobacterium tuberculosis; assay: Antimicrobial activity against isoniazid-resistant Mycobacterium tuberculosis H37Rv SRI 1369 assessed as growth inhibition after 7 days by broth microdilution assay; details: H37Rv SRI 1369, 168 h
Procedure, shortened: (§1)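 Broth microdilution per CLSI in Middlebrook 7H9 + OADC; ten two-fold dilutions; inoculum targeted 1.0 × 10^6 CFU/mL M. tuberculosis; 37 °C, ~90% humidity, 7 days. Wells scored visually for turbidity, partial or complete clearing; MIC = lowest concentration visually inhibiting growth; percent inhibition at the MIC also recorded. Duplicates; rifampin or isoniazid positive control, medium-only and organism-only controls.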

[2] = system: Mycobacterium tuberculosis; assay: Antimicrobial activity against ofloxacin-resistant Mycobacterium tuberculosis H37Rv SRI 4000 assessed as growth inhibition at MIC after 7 days by broth microdilution assay relative to control; procedure, shortened: as §1
[3] = system: Mycobacterium tuberculosis; assay: Antimicrobial activity against rifampin-resistant Mycobacterium tuberculosis H37Rv SRI 1367 assessed as growth inhibition at MIC after 7 days by broth microdilution assay relative to control; procedure, shortened: as §1
[4] = system: Mycobacterium tuberculosis; assay: Antimicrobial activity against isoniazid-resistant Mycobacterium tuberculosis H37Rv SRI 1369 assessed as growth inhibition at MIC after 7 days by broth microdilution assay relative to control; procedure, shortened: as §1
[5] = system: Mycobacterium tuberculosis; assay: Antimicrobial activity against ofloxacin-resistant Mycobacterium tuberculosis H37Rv SRI 4000 assessed as growth inhibition after 7 days by broth microdilution assay; details: H37Rv SRI 4000, 168 h; procedure, shortened: as §1
[6] = system: Mycobacterium tuberculosis; assay: Antimicrobial activity against rifampin-resistant Mycobacterium tuberculosis H37Rv SRI 1367 assessed as growth inhibition after 7 days by broth microdilution assay; details: H37Rv SRI 1367, 168 h; procedure, shortened: as §1

For `Clc1ccc2nc3c(c(-c4ccccc4)c2c1)CCC3`, the MIC [1] was 6.25 mg/L (≈ 22.3 µM), the “growth inhibition (GI)” value [2] was 81% and the “growth inhibition (GI)” value [3] was 83%. The “growth inhibition (GI)” value [4] was 69%, the MIC [5] was 12.5 mg/L (≈ 44.7 µM) and the MIC [6] was 6.25 mg/L (≈ 22.3 µM).
`O=[N+]([O-])c1ccc2nc3c(c(-c4ccccc4)c2c1)CCCC3` was tested, and the MIC [1] was 6.25 mg/L (≈ 20.5 µM), the “growth inhibition (GI)” value [2] was 50% and the “growth inhibition (GI)” value [3] was 69%. For the same compound, the “growth inhibition (GI)” value [4] was 41%, the MIC [5] was 3.12 mg/L (≈ 10.3 µM) and the MIC [6] was 3.12 mg/L (≈ 10.3 µM).
In the case of `O=[N+]([O-])c1ccc2nc3c(c(-c4ccccc4)c2c1)CCCCC3`, the MIC [1] was 37.5 mg/L (≈ 118 µM), the “growth inhibition (GI)” value [2] was 70% and the “growth inhibition (GI)” value [3] was 72%. For the same compound, the “growth inhibition (GI)” value [4] was 52%, the MIC [5] was 37.5 mg/L (≈ 118 µM) and the MIC [6] was 37.5 mg/L (≈ 118 µM).
In the case of `NNC(=O)c1ccncc1` [ISONIAZID], the “growth inhibition (GI)” value [3] was 85% and the MIC [6] was 0.02 mg/L (≈ 0.146 µM).
For `CO[C@H]1/C=C/O[C@@]2(C)Oc3c(C)c(O)c4c(O)c(c(/C=N/N5CCN(C)CC5)c(O)c4c3C2=O)NC(=O)/C(C)=C\C=C\[C@H](C)[C@H](O)[C@@H](C)[C@@H](O)[C@@H](C)[C@H](OC(C)=O)[C@@H]1C` [RIFAMPIN], the MIC [1] was 0.02 mg/L (≈ 0.0243 µM), the “growth inhibition (GI)” value [2] was 71% and the “growth inhibition (GI)” value [4] was 74%. For the same compound, the MIC [5] was 1.56 mg/L (≈ 1.9 µM).
